pIC50: −log10 of the molar value. The source made the active and inactive calls. No cut-off for these calls is given here.
Assays:
HCT-116 [1] = assay: Induction of apoptosis in human HCT116 cells assessed as viable cells at 2 times IC50 after 24 hrs by annexin V-FITC/propidium iodide staining-based flow cytometry method (reference value: 86.0%); type: functional
HCT-116 [2] = assay: Induction of apoptosis in human HCT116 cells assessed as necrotic cells at 1 times IC50 after 24 hrs by annexin V-FITC/propidium iodide staining-based flow cytometry method (reference value: 4.8%); type: functional
HCT-116 [3] = assay: Induction of apoptosis in human HCT116 cells assessed as viable cells at 1 times IC50 after 24 hrs by annexin V-FITC/propidium iodide staining-based flow cytometry method (reference value: 86.0%); type: functional
MCF-10A [4] = assay: Induction of apoptosis in human MCF10A cells assessed as early apoptotic cells at 1 times IC50 after 24 hrs by annexin V-FITC/propidium iodide staining-based flow cytometry method (reference value: 0.20%); type: cell-based
A549 = assay: Cytotoxicity against human A549 cells assessed as reduction in cell viability after 72 hrs by MTS assay; type: functional, cell-based; conditions: A549, 72 h
How it was run: (§1)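 MTS (CellTiter 96 AQueous One) proliferation read after 72 h of exposure across a concentration range. IC50 is the concentration giving 50% proliferation inhibition. Triplicate determinations in three independent experiments, mean ± SD.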

MCF-10A [5] = assay: Induction of apoptosis in human MCF10A cells after 24 hrs by annexin V-FITC/propidium iodide staining-based flow cytometry method; type: cell-based
HCT-116 [6] = assay: Induction of apoptosis in human HCT116 cells after 24 hrs by annexin V-FITC/propidium iodide staining-based flow cytometry method; type: functional, cell-based
MCF-10A [7] = assay: Induction of apoptosis in human MCF10A cells assessed as necrotic cells at 1 times IC50 after 24 hrs by annexin V-FITC/propidium iodide staining-based flow cytometry method (reference value: 0.57%); type: cell-based
MCF7 [8] = assay: Cytotoxicity against human MCF7 cells assessed as reduction in cell viability after 72 hrs by MTS assay; type: functional, cell-based; conditions: MCF7, 72 h
How it was run: (§2)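 Cells kept in DMEM with 10% FBS at 37 °C, 5% CO2. Proliferation read by MTS (CellTiter 96 AQueous One) 72 h after exposure across a concentration range. IC50 is the concentration giving 50% proliferation inhibition. Triplicate wells, three independent experiments, mean ± SD.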

HCT-116 [9] = assay: Induction of apoptosis in human HCT116 cells assessed as early apoptotic cells at 1 times IC50 after 24 hrs by annexin V-FITC/propidium iodide staining-based flow cytometry method (reference value: 3.8%); type: functional
MCF-10A [10] = assay: Induction of apoptosis in human MCF10A cells assessed as late apoptotic cells at 1 times IC50 after 24 hrs by annexin V-FITC/propidium iodide staining-based flow cytometry method (reference value: 3.81%); type: cell-based
MCF-10A [11] = assay: Induction of apoptosis in human MCF10A cells assessed as early apoptotic cells at 2 times IC50 after 24 hrs by annexin V-FITC/propidium iodide staining-based flow cytometry method (reference value: 0.20%); type: cell-based
MCF-10A [12] = assay: Induction of apoptosis in human MCF10A cells assessed as late apoptotic cells at 2 times IC50 after 24 hrs by annexin V-FITC/propidium iodide staining-based flow cytometry method (reference value: 3.81%); type: cell-based
HT-29 = assay: Cytotoxicity against human HT-29 cells assessed as reduction in cell viability after 72 hrs by MTS assay; type: functional, cell-based; conditions: HT-29, 72 h; how it was run: as §1
MCF7 [13] = assay: Cytotoxicity against human MCF7 cells assessed as reduction in cell viability at 20 uM after 72 hrs by MTS assay relative to control; type: functional
How it was run: (§3)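 Cells grown in DMEM with 10% FBS at 37 °C, 5% CO2, exposed to 20 μM for 72 h. Proliferation read by MTS and inhibition expressed relative to vehicle. ≥50% inhibition counted as active. Triplicate wells, three independent experiments.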

HCT-116 [14] = assay: Induction of apoptosis in human HCT116 cells assessed as necrotic cells at 2 times IC50 after 24 hrs by annexin V-FITC/propidium iodide staining-based flow cytometry method (reference value: 4.8%); type: functional
HCT-116 [15] = assay: Induction of apoptosis in human HCT116 cells assessed as late apoptotic cells at 1 times IC50 after 24 hrs by annexin V-FITC/propidium iodide staining-based flow cytometry method (reference value: 5.4%); type: functional
MCF-10A [16] = assay: Cytotoxicity against human MCF10A cells assessed as reduction in cell viability after 72 hrs by MTS assay; type: cell-based; how it was run: as §1
[17] = Selectivity index, ratio of IC50 for human MCF10A cells to IC50 for human MCF7 cells; type: toxicity; conditions: MCF10A cells versus MCF7 cells, read-out: Ratio IC50
HCT-116 [18] = assay: Induction of apoptosis in human HCT116 cells accumulation of cleaved caspase-9 level at 2 times IC50 after 8 hrs by Western blot analysis; type: functional, cell-based
How it was run: (§4)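 Whole lysates in SDS/β-mercaptoethanol sample buffer run on 4–18% gradient SDS-PAGE and transferred to PVDF. Blocked in 5% milk/PBST, primary antibodies overnight at 4 °C, HRP secondaries 1 h. β-actin served as loading reference.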

HCT-116 [19] = assay: Induction of apoptosis in human HCT116 cells accumulation of cleaved caspase-3 level at 2 times IC50 after 12 hrs by Western blot analysis; type: functional, cell-based; how it was run: as §4
[20] = Induction of apoptosis in human MCF10A cells assessed as viable cells at 2 times IC50 after 24 hrs by annexin V-FITC/propidium iodide staining-based flow cytometry method (reference value: 95.4%); type: cell-based, MCF-10A; conditions: read-out: Activity
HCT-116 [21] = assay: Cytotoxicity against human HCT116 cells assessed as reduction in cell viability after 72 hrs by MTS assay; type: functional, cell-based; conditions: HCT-116, 72 h; how it was run: as §2
HCT-116 [22] = assay: Induction of apoptosis in human HCT116 cells assessed as early apoptotic cells at 2 times IC50 after 24 hrs by annexin V-FITC/propidium iodide staining-based flow cytometry method (reference value: 3.8%); type: functional
HCT-116 [23] = assay: Induction of apoptosis in human HCT116 cells after 24 hrs by acridine orange/ethidium bromide staining-based fluorescence microscopic analysis; type: functional, cell-based
HCT-116 [24] = assay: Induction of mitochondrial membrane depolarization in human HCT116 cells at 2 times IC50 after 24 hrs by JC-1 staining based fluorescence microscopic analysis; type: functional, cell-based
How it was run: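 HCT-116 cells exposed at 2× IC50 for 24 h, washed, then stained with JC-1 in fresh medium for 20 min at 37 °C and rinsed. Red aggregates and green monomers imaged by fluorescence microscopy at 40×.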

HCT-116 [25] = assay: Induction of apoptosis in human HCT116 cells accumulation of cleaved caspase-9 level at 2 times IC50 after 12 hrs by Western blot analysis; type: functional, cell-based; how it was run: as §4
HCT-116 [26] = assay: Induction of apoptosis in human HCT116 cells assessed as late apoptotic cells at 2 times IC50 after 24 hrs by annexin V-FITC/propidium iodide staining-based flow cytometry method (reference value: 5.4%); type: functional
HCT-116 [27] = assay: Induction of apoptosis in human HCT116 cells accumulation of cleaved caspase-7 level at 2 times IC50 after 12 hrs by Western blot analysis; type: functional, cell-based; how it was run: as §4
HCT-116 [28] = assay: Cytotoxicity against human HCT116 cells assessed as reduction in cell viability at 20 uM after 72 hrs by MTS assay relative to control; type: functional; how it was run: as §3
HCT-116 [29] = assay: Cell cycle arrest in human HCT116 cells assessed as increase in accumulation of cells at sub-G1 phase after 24 hrs by propidium iodide staining-based flow cytometry method; type: functional
HeLa = assay: Cytotoxicity against human HeLa cells assessed as reduction in cell viability after 72 hrs by MTS assay; type: functional, cell-based; how it was run: as §1
MCF-10A [30] = assay: Induction of apoptosis in human MCF10A cells assessed as necrotic cells at 2 times IC50 after 24 hrs by annexin V-FITC/propidium iodide staining-based flow cytometry method (reference value: 0.57%); type: cell-based
MDA-MB-231 = assay: Cytotoxicity against human MDA-MB-231 cells assessed as reduction in cell viability after 72 hrs by MTS assay; type: functional, cell-based; conditions: MDA-MB-231, 72 h; how it was run: as §1
[31] = Induction of apoptosis in human MCF10A cells assessed as viable cells at 1 times IC50 after 24 hrs by annexin V-FITC/propidium iodide staining-based flow cytometry method (reference value: 95.4%); type: cell-based, MCF-10A; conditions: read-out: Activity
HCT-116 [32] = assay: Induction of apoptosis in human HCT116 cells accumulation of cleaved PARP1 level at 2 times IC50 after 12 hrs by Western blot analysis; type: functional, cell-based; how it was run: as §4
HCT-116 [33] = assay: Induction of reactive oxygen species generation in human HCT116 cells assessed as increase in mitochondrial superoxide generation at 1 to 2 times IC50 after 24 hrs by MitoSOX red dye-based fluorescence microscopic analysis; type: functional, cell-based

**Q.** For `COc1ccc(OC)c(C(=O)/C=C/c2nc3ccccc3c(=O)[nH]2)c1`, which Activity (HCT-116 [1]) is on record?
**A.** Its Activity is 54.3%.

**Q.** And the Activity (HCT-116 [2])?
**A.** Its Activity is 8.9%.

**Q.** What about the Activity (HCT-116 [3]) of the same compound?
**A.** Its Activity is 78.2%.

**Q.** What about the Activity (MCF-10A [4]) of the same compound?
**A.** Its Activity is 0.3%.

**Q.** And the pIC50 (A549)?
**A.** The pIC50 was 4.90.

**Q.** What about the Activity (MCF-10A [5]) of the same compound?
**A.** Its Activity is “Dose-dependent effect”.

**Q.** And the Activity (HCT-116 [6])?
**A.** The Activity was “Dose-dependent effect”.

**Q.** What about the Activity (MCF-10A [7]) of the same compound?
**A.** The Activity was 0.62%.

**Q.** And the pIC50 (MCF7 [8])?
**A.** The pIC50 was 5.39.

**Q.** And the Activity (HCT-116 [9])?
**A.** The Activity was 2.1%.

**Q.** What about the Activity (MCF-10A [10]) of the same compound?
**A.** Its Activity is 4.67%.

**Q.** What about the Activity (MCF-10A [11]) of the same compound?
**A.** Its Activity is 1.19%.

**Q.** What about the Activity (MCF-10A [12]) of the same compound?
**A.** The Activity was 5.38%.

**Q.** And the pIC50 (HT-29)?
**A.** The pIC50 was 5.21.

**Q.** What about the Activity (MCF7 [13]) of the same compound?
**A.** Its Activity is “>=50%”.

**Q.** And the Activity (HCT-116 [14])?
**A.** Its Activity is 9.7%.

**Q.** And the Activity (HCT-116 [15])?
**A.** Its Activity is 10.8%.

**Q.** What about the pIC50 (MCF-10A [16]) of the same compound?
**A.** The pIC50 was 5.01.

**Q.** What about the selectivity ratio [17] of the same compound?
**A.** The selectivity ratio was > 2.

**Q.** What about the Activity (HCT-116 [18]) of the same compound?
**A.** Its Activity is “Active”.

**Q.** What about the Activity (HCT-116 [19]) of the same compound?
**A.** Its Activity is “Active”.

**Q.** And the viability at 24 h, 2 times IC50 [20]?
**A.** Its viability at 24 h, 2 times IC50 is 92.6%.

**Q.** And the pIC50 (HCT-116 [21])?
**A.** Its pIC50 is 5.45.

**Q.** What about the Activity (HCT-116 [22]) of the same compound?
**A.** The Activity was 6.9%.

**Q.** What about the Activity (HCT-116 [23]) of the same compound?
**A.** Its Activity is “Dose-dependent effect”.

**Q.** What about the Activity (HCT-116 [24]) of the same compound?
**A.** Its Activity is “Active”.

**Q.** What about the Activity (HCT-116 [25]) of the same compound?
**A.** The Activity was “Active”.

**Q.** And the Activity (HCT-116 [26])?
**A.** Its Activity is 29.1%.

**Q.** What about the Activity (HCT-116 [27]) of the same compound?
**A.** Its Activity is “Active”.

**Q.** What about the Activity (HCT-116 [28]) of the same compound?
**A.** Its Activity is “>=50%”.

**Q.** What about the Activity (HCT-116 [29]) of the same compound?
**A.** Its Activity is “Dose-dependent effect”.

**Q.** What about the pIC50 (HeLa) of the same compound?
**A.** Its pIC50 is 5.08.

**Q.** And the Activity (MCF-10A [30])?
**A.** Its Activity is 0.87%.

**Q.** And the pIC50 (MDA-MB-231)?
**A.** Its pIC50 is 4.97.

**Q.** And the viability at 24 h, 1 times IC50 [31]?
**A.** The viability at 24 h, 1 times IC50 was 94.4%.

**Q.** What about the Activity (HCT-116 [32]) of the same compound?
**A.** The Activity was “Active”.

**Q.** What about the Activity (HCT-116 [33]) of the same compound?
**A.** Its Activity is “Active”.
